# Reference: ChEMBL document CHEMBL1125477, “Highly potent and selective heptapeptide antagonists of the neurokinin NK-2 receptor” (J Med Chem, 1992)
# Square brackets hold non-standard residues; d marks the D form. Peptide text beside a SMILES is read from it. * marks the point of attachment. Nle = CCCC[C@H](N)C(=O)O; Bz = O=C(c1ccccc1)*
# How the values were obtained:
# [1] = target: Substance-P receptor (Cavia porcellus) (UniProt P30547); experiment: Compound was evaluated for antagonism of contractile response of guinea pig ileum longitudinal smooth muscle (GPI) at Tachykinin receptor 1; type: functional, tissue-based
# In short: (§1)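 Isolated longitudinal smooth muscle of ileum from male Dunkin-Hartley guinea-pigs (300–600 g), killed by concussion and exsanguination. Contraction to SP methyl ester (NK-1 agonist). At least two control agonist curves, then one antagonist concentration per preparation. Concentration-ratio read graphically at half-maximal response. pK_B = log(CR−1) − log[antagonist]. Mean ± SE over four to eight tissues.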
# [2] = target: T1, Substance-K receptor (Rattus norvegicus) (UniProt P16610); experiment: Compound was evaluated for antagonism of contractile response of rat colon muscularis mucosae (RC) at Tachykinin receptor 2; type: functional, tissue-based; settings: Muscularis mucosa
# T1 sequence (whole entry): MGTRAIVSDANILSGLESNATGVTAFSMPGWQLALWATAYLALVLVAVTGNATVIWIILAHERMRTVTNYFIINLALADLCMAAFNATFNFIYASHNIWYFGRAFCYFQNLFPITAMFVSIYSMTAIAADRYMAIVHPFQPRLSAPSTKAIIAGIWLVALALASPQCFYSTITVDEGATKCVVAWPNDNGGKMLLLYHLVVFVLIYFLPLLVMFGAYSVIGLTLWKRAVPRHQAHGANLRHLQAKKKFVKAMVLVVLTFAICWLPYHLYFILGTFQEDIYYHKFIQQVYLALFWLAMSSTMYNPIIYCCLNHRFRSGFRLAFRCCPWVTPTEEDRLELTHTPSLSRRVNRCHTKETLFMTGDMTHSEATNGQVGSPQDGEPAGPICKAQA
# In short: (§2)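 Colon muscularis mucosae from male AHA rats (250–500 g), killed by concussion and exsanguination. Contraction to neurokinin A (NK-2). At least two control agonist curves, then a single antagonist concentration per tissue. Equiactive agonist concentration-ratio taken at half-maximal response. pK_B = log(CR−1) − log[antagonist]. Mean ± SE over four to eight preparations.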
# [3] = target: T2, Neuromedin-K receptor (Rattus norvegicus) (UniProt P16177); experiment: Compound was evaluated for antagonism of contractile response of rat portal vein at Tachykinin receptor 3; type: functional
# T2 sequence (whole entry): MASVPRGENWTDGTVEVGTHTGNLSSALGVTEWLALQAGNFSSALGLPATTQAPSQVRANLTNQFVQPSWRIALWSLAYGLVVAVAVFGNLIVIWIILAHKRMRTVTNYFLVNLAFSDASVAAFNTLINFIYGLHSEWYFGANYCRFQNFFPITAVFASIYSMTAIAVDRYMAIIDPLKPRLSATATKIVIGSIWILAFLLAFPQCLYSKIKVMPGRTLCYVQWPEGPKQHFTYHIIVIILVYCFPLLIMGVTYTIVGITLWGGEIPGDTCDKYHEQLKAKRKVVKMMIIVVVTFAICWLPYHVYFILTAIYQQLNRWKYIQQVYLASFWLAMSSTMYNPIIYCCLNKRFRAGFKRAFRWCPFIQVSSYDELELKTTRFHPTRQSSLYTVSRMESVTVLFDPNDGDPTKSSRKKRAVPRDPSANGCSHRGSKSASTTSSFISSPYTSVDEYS
# In short: (§3)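 Everted portal vein from male AHA rats (250–500 g). Contraction to senktide (NK-3). Agonist curves were repeated at least twice before exposure to one antagonist concentration per preparation. Concentration-ratio estimated graphically at the half-maximal level. pK_B = log(CR−1) − log(molar antagonist). Mean ± SE of four to eight tissues.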
# [4] = target: Substance-P receptor (Cavia porcellus) (UniProt P30547); experiment: Compound was evaluated for antagonism of contractile response of guinea pig ileum longitudinal smooth muscle (GPI) at tachykinin receptor 1; type: functional, tissue-based; in short: as §1
# [5] = target: T1, Substance-K receptor (Rattus norvegicus); experiment: Compound was evaluated for antagonism of contractile response of rat colon muscularis mucosae (RC) at tachykinin receptor 2; type: functional, tissue-based; settings: Muscularis mucosa; in short: as §2
# [6] = target: T2, Neuromedin-K receptor (Rattus norvegicus); experiment: Compound was evaluated for antagonism of contractile response of rat portal vein at tachykinin receptor 3; type: functional; in short: as §3
# Sequence of Substance-P receptor (Cavia porcellus) (P30547 whole entry): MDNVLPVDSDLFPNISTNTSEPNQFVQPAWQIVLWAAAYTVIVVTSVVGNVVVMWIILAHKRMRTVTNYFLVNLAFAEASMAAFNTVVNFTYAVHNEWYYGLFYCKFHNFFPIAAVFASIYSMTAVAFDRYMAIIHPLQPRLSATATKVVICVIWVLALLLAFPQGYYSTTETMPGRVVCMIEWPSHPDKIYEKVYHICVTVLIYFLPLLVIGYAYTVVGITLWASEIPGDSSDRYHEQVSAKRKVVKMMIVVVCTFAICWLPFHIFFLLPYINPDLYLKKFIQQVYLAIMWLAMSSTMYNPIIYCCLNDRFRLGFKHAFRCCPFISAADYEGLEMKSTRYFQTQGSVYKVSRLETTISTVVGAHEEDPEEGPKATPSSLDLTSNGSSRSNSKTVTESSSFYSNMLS
SMILES,pKB [1],pKB [2],pKB [3],pKB [4],pKB [5],pKB [6]
CCCC[C@H](NC(=O)[C@@H]1CCCN1C(=O)[C@H]1CCCN1C(=O)[C@H](Cc1ccccc1)NC(=O)[C@@H](Cc1c[nH]c2ccccc12)NC(=O)[C@H](C)NC(=O)[C@H](CCC(N)=O)NC(=O)OC(C)(C)C)C(N)=O,5.6,7.9,5.1,–,–,–
CCCC[C@H](NC(=O)[C@@H]1CCCN1C(=O)[C@H]1CCCN1C(=O)[C@H](Cc1ccccc1)NC(=O)[C@@H](Cc1c[nH]c2ccccc12)NC(=O)[C@H](C)NC(=O)[C@H](CCC(N)=O)NC(=O)c1ccccc1)C(N)=O,6.6,8.8,5.6,–,–,–
CCCC[C@H](NC(=O)[C@@H]1CCCN1C(=O)[C@H]1CCCN1C(=O)[C@H](Cc1ccccc1)NC(=O)[C@@H](Cc1c[nH]c2ccccc12)NC(=O)[C@H](C)NC(=O)[C@H](C)NC(=O)c1ccccc1)C(N)=O (Bz-AA[dW]F[dP]P[Nle]-NH2),6.4,9.6,6,–,–,–
CCCC[C@H](NC(=O)[C@@H]1CCCN1C(=O)[C@H]1CCCN1C(=O)[C@H](Cc1ccccc1)NC(=O)[C@H](Cc1ccccc1)NC(=O)[C@H](C)NC(=O)[C@@H](N)CCCN=C(N)N)C(N)=O,–,–,–,< 4.6,< 4.6,< 4.6
CSCC[C@@H](NC(=O)[C@H](CC(C)C)NC(=O)[C@H]1CCCN1C(=O)[C@H](Cc1ccccc1)NC(=O)[C@@H](Cc1c[nH]c2ccccc12)NC(=O)[C@H](C)NC(=O)[C@@H](N)CCCN=C(N)N)C(N)=O,–,–,–,< 4.6,5.7,4.9
CCCC[C@H](NC(=O)[C@@H]1CCCN1C(=O)[C@H]1CCCN1C(=O)[C@H](Cc1ccccc1)NC(=O)[C@@H](Cc1c[nH]c2ccccc12)NC(=O)[C@H](C)NC(=O)[C@H](C)NC(=O)OC(C)(C)C)C(N)=O,5.5,9.3,4.7,–,–,–
